Experimental findings from the RNAGym collection of RNA variant scans (doi:10.1126/science.aae0568) are described below.

B1: tRNA (parent)
chain: GUUCCGUUGGCGUAAUGGUAACGCGUCUCCCUCCUAAGGAGAAGACUGCGGGUUCGAGUCCCGUACGGAACG

This sample holds only a part of the variants without activity.

Variants of B1 are the subject of this data set. Briefly: yeast fitness relative to wild type (ratio to wild type); higher = fitter; tRNA-Arg(CCU), competitive growth, 37 C, YPD. The gist of the method: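 Genotype frequency changes were the basis for Darwinian fitness relative to wild type. The frequencies came from 100-nucleotide paired-end sequencing of gene amplicons from the start population and each end population of pooled yeast strains with tRNA-Arg(CCU) gene variants at the native locus. Competition ran in YPD at 37°C for 24 hours in six replicates, genotypes needed ≥ 100 starting reads, and estimates < 0.5 were set to 0.5.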
As to GUUCCGCUGGCGUAAUGGUAACGCCUCUCCCUCCUAAGGAGAAGACCGCGGGUUCGAGUCCCGUACGGAACG, the yeast fitness stood at 0.622. As to GUUCCGUUGGCGUAAUGGUAACGCGUCUCCCUCCUAAGGAGAAGACUGCGGGUUCGAGUCCCGUAGGGUACG, the yeast fitness came out at 0.746. With GUUCCGUUGGCGUCAUGGUAACGCGUCUCCGUCCUAUGCAGCAGACUGCGGGUUCGAGUCCCGUACGGAACG the figure was not above 0.5; with GUUCCGUUGGCGUAAUGGUAACGCGUCUCCCUCCUACCGAGAAGACUGCGGGUCCGAGUCUCGUACGGAACG, 0.678.

As for GUUCCGUUGGCGUAGUGGUUACGCGUCUCCCUCCUAAGGAGAAGACUGCGGGUUCGAGUCCCGUACGGAACG, the yeast fitness worked out at 1.06. As for GUUCCGUUGGCGUAAUGGUAACGCGUCUCCCUCCUAAGGAGAAGACUGUGGGUCCGAGUCCCGUACGGAACG, the figure is 0.864. For the variant GUUCCGUUGGUGUAAUGGUAACGCGUCUCCCUCCUAAGGAGAAGACUACGGGUCCGAGUCCCGUACGGAACG, the yeast fitness stood at 0.677. As for GUUGCGUUGACGUAAUGGUAAGGCGUCUCCCUCCUAAGGAGAAGACUGCGGGUUAGAGUCCCGUACGGAACG, the yeast fitness came out at 0.555.

Turning to GUUCCCUUGGCGUAAUGGUGACGCGUCUCCCUCCUAAGGAGAAGACUGCGGGUUCGAGUCGCGUACGGAACG, the yeast fitness was not above 0.5. As for GUUCCCUUGGUGUAAUGGUAACGCGUCUCCCUCCUAAGGAGAAGACUGCGGGUUCGAGUCCCGUACGGAACG, the figure is 0.872. As for GUUCCGUUGGCGUAAUGGCAACGCGUCUCCCUCCUAGGGAGAAGACUGCGGGUUCGAGUCCCGUACGGAACG, the figure is 0.784. As for GUUCCGUUGGCGUAAUGGUGACGCGUCUCCCUCCCAAGGAGAAGACUGCGGGUUCGAGUCCCGUACGGAACG, the figure is 0.836. For the variant GUUCCGUUGCCGUAAUGGUAACGCGUCUCCCUCCUAAGGAGAAGACUGCGGGUUCGAGUCCCGUACGGACCG, the yeast fitness was 0.689. As for GUUUCGUUGGGGUAAUGGUAACGCGUCUACCUCCUAAGGAGAAGACUGCGGGUUCGAGUCCCGUACGGAACG, the figure is 0.597. As for GUUCCGUUGGCGUAAUGGUAACGCCUCUCCCUCUUCAGGAAAAGACUGGGGGUUCGAGUCCCGUACGGAACG, the figure is not above 0.5; as for GUUCCGUUGGCGUAAUGGUAAUGAGUCUCCCUCCUAAGGAGUAGACUGCGGGUUCGAGUCUCGUACGGAACG, 0.562.

Regarding GUUCCGUCGGCGUAAUGGUAACCCGCCUGCCUCCUAAGGAGAAGUCUGCGGGUUCGAGUCCCGUACGGAACG, the yeast fitness was not above 0.5. As for GUUCCGUUGGCGUAAUGGUAACGCGUCUCCCUCCUAAGGAGAUGACUGCGGAUUCGAGUCCCGUACGGUACG, the figure is not above 0.5; as for GUUCCGUUGGCGUAAUGGUAACGCGUGUCCCUCCUAAGGAGAAGACCGCGGGUUCGAGUCCCGUACGGAACG, 0.652.

As to GUUCUGUUGGCGUAAUGGUAACGCGUCUCCCUCCUAAGGAGAAGACUGCGGGUUCGAGUCCCGGACGGAACG, the yeast fitness stood at 0.853. Turning to GAUCCGUUGGCGUAAUGGUACCGCGUCUUCCUCCUAAGGAGAAGACUGCGAGUUCGAGUCCCGUACGGAACG, the yeast fitness amounted to 0.574. With GUUCCGUUGGCAUAAUGGUAACGUGUCUCCCUCCUAAGGAGAAGACUGCGGGUUCGAGUCCCGUACAGUACG the figure was not above 0.5; with GUUCCGUUGGCGUAAUGGUAACGCGUCUCCCUCCUAAGGAGAAGACUGGGGGUUCGAGUCCCCUACGGAACG, 0.967. As for GUUCCGUUGGCGUAAUGGUAACGCGUCUGCCUCAUAGGGAGAAGACUGCGGGUUCGAGUACCGUACGGAACG, the figure is not above 0.5. As for GUUCCGUUGACGUAAUGGUGACGCGCCUCCCUCCUAAGGAGAAGACUGCGGGUUCGAGUCCCGUACGGCGCG, the figure is not above 0.5; as for GUUCCGUUGGCGUAAUGGUAACGCGUCUCCCCCCUAAGGAGAAGACUGCGGGUUCGAGUCCCGUUCGGAACG, 0.957. GUUCGGUUGGCGUAAUGGUGACGCGUCUCCCUCCUAAGGGGAAAAGUGCGGGUUCGAGUCCCGUCCGGAACG: the yeast fitness is not above 0.5. GUUCCGUUGGCGUAAUGGUAAUGCGUCUCCCUCCUAAGGAGAAGACUGCGGGUUCGAAUCCCGUACGGAACG: the yeast fitness stood at 0.926. In the case of GUUCCGUUGGCGUAAUGGUAACGCGUUUCCCUCCUAAGGAGUAGACUGCGGGGUCGAGUCCCGUACGCAACG, the yeast fitness worked out at 0.545.

On to GUUCCGUUGGCGUAAUGGUGACGCAUCUCCCUCCUAAGGAGAAGACUGCGGGUUAGAGUCCCGUACGGAACG, for which the yeast fitness was not above 0.5. As for GUUCCGUCGGCGUAAUGGUAACGCGUCUCCCACCUAAGGAGAAGACUGCGGGUUCGAGUCCCGUACGGAACG, the figure is 0.755; as for GUACCGUUGGGGUAAUGGUAAAGCGUCUCCCUGCUAAGGAGAAGACUGCGGGUUCGAGUCCCGUACGGAACG, not above 0.5; as for GUUCCGUUGGCGUAAUGGUAACGCGUCCCCCUCCUAAGGAGAAGACUGCGGGUUCGAGUCCCGUAGGGAACG, 0.72. For the variant GUUCCAUUGGCGUAAUGGUAACGCGUCUCUCUCCUAAGGAGAAGACUGCGGGUUCGAGUCCCGUACGGAACG, the yeast fitness turned out to be 0.742.

GUUCCGUUGGGGUAAUGGUAACGCGUCUCCCUCGUCAGGAGAAGACUGCGGGUUCGAGUCCCGUACGGAACG: the yeast fitness is not above 0.5. As for GUUCCGUUGGCGUAAUGGUAACGCGUAUCCCUUCUAAGGAGUAGACUGCGGGUUCGAGUCCCGUACGGAACG, the figure is not above 0.5; as for GUUCCGUUCGCGUAACGGUAACGCGUCUCCCUCCUAAGGAGAAGACUGCGGGUUCGAGUCCCGUAUGGAACG, not above 0.5; as for GUUCCGUUGGGGUGAUGGUAACGCGUCUCCCUCCUAGGGAGAAAACUGCGGGUUCGAGUCCCAUACGGAACG, 0.55. Regarding GUUCCGUUGGCGUAAUGGUAACGCGUCUCCCUCCUAAGGAGAAGACUGCGGGUUCGAGGCCCGCUCGGAACG, the yeast fitness was not above 0.5. With GUUCCGUUGGCGUAAUGGUAACGCGUCUCCCUCCUAACGAGAAGACUGCGGGUUCGAGUCACGUACAGAACG the figure was not above 0.5; with GUUCCGUUGGCGUAAUUGUAACGCGUGUCUCUCCUAAGGAGAAGACUGCGGGUUCGAGUACCGUACGGAACG, not above 0.5.

For GUUCCGUUGGCGUAAUGGUAACGUGUCUCCCUCCUAAGAAGAAGACUGCGGGUUCGAGUCCCGUACGGAACG, the yeast fitness came out at 0.875. GGUCCGUUGGCGUAAUGGUAACGCGUCUCCCUCCUAAGGAGAAGACUGCGGGUUCGAGUCCCGUUCGGAACG: the yeast fitness came out at 0.687. As for GCUCGGUUGGCGUAAUGGUAACGCGUCUCCCUCCUAGGGAGAAGACUACGGGUUCGAGUCCCGUACGGAACG, the figure is not above 0.5; as for GUUCCGUUGGAGUAAUGGUCACGCGUCUUCCUCCUAAGGAGAAGACUGCGGGUUCGAGUCCCGUACGGAACG, 0.564. As for GUUCCGUCGGCAUAAUGGUAACGCGUCUCCCUCCUAAGGAGAAGACUGCGGGUUCGAGUCCAGUACGGAACG, the figure is not above 0.5; as for GGUCCGUUGGCGUGAUGGUAACGCGUCUGCCUCCUAUGGAGAAGACUGCGGGUUCGAGUCCCGUACGGAACG, not above 0.5. Turning to GUACCGUUGGCGUAAUGGUAACGCGUCUCCCUCCUAAGGAGAAGACUGCCGGUUCGAGUCCCGUACGGAACG, the yeast fitness was 0.727. With GUUCCGUUGGCGUAAUGGUAAAGCGUCUCCCUCCUACGGAGAAGACUGCGGGUUCCAGUCCCGUACGGAACG the figure was not above 0.5; with GUUUCGUUGCCGUAAUGGUAACACGUCUCCCUCCUAAGGAGAAGACUGCGGAUUCGAAUCCCGUACGGAACG, not above 0.5. As for GUUCCGUUGGCGUAAUGGUAACGCGCCUCCCUUCUAAGGAGAAGACUGCGGGUUCGAGUCCCGUACGGAACG, the figure is 0.676; as for GUUCCGUUGGCGUAAUGGUCACGCGGCUCCCUCCUCAUGAGAAGACUGCGGGUUCGAGUCCCGUACGGAACG, not above 0.5; as for GUUCCGUUGGCGUAAUGGUAACGCGUCUCCCUCCUAAGGAGAAGGCUACGGGUUCGAGUCCCGUACGGAACG, 1.1. As for GUUCCGUUGGGGUAAUGGUAAUGCGUCUCCCUCCUAAGGAGAAGACUGCGGGUUCGAGUCCCGUACGGAACG, the figure is 0.653; as for GUUCCGCUGGCGUAAUGGUAACGCGUCUCCUUCCUAAGGAGAAGACUGCGGGUUCGUGUCCCGUACGGAACG, 0.539. As to GCUCCGUUGGGGUAAUGGUAACGAGUCUCCCUCCUAAGGAGAAGACUGCGGGUUCGAGUCCCGUACGGAACG, the yeast fitness was 0.665. As for GUCCCGUUGGCGUAAUGGUAACGCGUCUCCUUCCUAAGGAGAAGACUGCGGGUUCGAGUCACGUACGGAACG, the figure is 0.567; as for GUUCCGUUGGCGUAAUGGCAACGCGUAUCGCUCCUAAGGAGAAGACUGCGGGUACAAGUCCCGUACGGAACG, 0.671; as for GUUCCGUUGGCGUCAUGGUGACGCGUUUCCCUCCUAAGGAGAAGACUGCGGGUUCGAGUCCUGUACGGAACG, not above 0.5. With GUUCCGUUGGCGUAUUGGUAACGCGUCUCCCUCCUAAGGAGAAGCCUGCGGGUUUGAGUCCCGUACGGAACG the figure was not above 0.5; with GUUCCGUUGGCGUAAUGGUAACGCGUCUCCCUCCUAAGGAGCAGACUGCGGGUUCGAGUCCGGUACGGAACG, 0.704; with GUGCCGUUGGCGUAAUGGUAACGAGUCUCCCUCCUAAGGCGAAGACUGCGGGUUCGAGUCCCGUACGGAACG, not above 0.5.

With GUUCCGUUGGCGUAAUGGCAACGCGUCUCCCUCCUAAGGAGAAGACUGCGGGUUCGAGUCCCGUACGGAGCG, the yeast fitness was 0.982. With GUUCCGUUGGCGUAAUGGUAAGGCGUCUCCCUCCUAAGGAGAUGACUGCGGGUUCGAGUCCCGUACGGAACG the figure was 0.952; with GUUUCGUUGGCGUAAUGGCAACGCGUCUACCUCCUAAGGAGAAGACUGCGGGUUCGAGUCCCGUACGGAUCG, 0.632. On to GUUCCGUUAGCGUAAUGGUAAAGCGUCUCCCUCCUAAGGAGAAGACGGCGGGUUAGAGUCCCGUACGGAACG, for which the yeast fitness was not above 0.5. As for GCUCCGUUGGCGUAAUGGUAGCGCGUCUCCCUCCUGACGAGAAGACUGCGGGUUCGAGUCCCGUACGGAACG, the figure is not above 0.5; as for GUUGCGUUGGCGUAAUGGUAACGCGUCUCCCUCCUAAGGAGAAGUCUGUGGGUUCGAGUCCCGUACGGAACG, 0.502.

Consider GUUCCGUUGGCAUAAUGGUAACGGGUCUACCUCCUAAGGAGAAGACAGCGGGUUCGAGUCCAGUACGGAACG, for which the yeast fitness is not above 0.5. With GUUCCGUUGGCGUAAUGGUAACGCGUCUCCCUACUACGGAGAAGACUGCGGGUUCAAGUCCCGUGUGGAACG the figure was not above 0.5. As for GUUCCGUUGGCGUAAUGGUAACACAUCUCCCUCCUAAGGAGAAGACUGCGGGUUCGAGUCCCGUACGGAACG, the figure is 0.958; as for GGUCCGUUGGCGUAAUGGUAACGCGUCUCCCUCCUGAGGUGAUGACUGCGGGUUCGAGUCCCGUAAGGAACG, not above 0.5.

As to GCUCCGUUGGCGUAAUGGUAACGCGUCUCCCUCCUAAGGUGAAGACUGCGGGUUCGACUCCCGUACGGAACG, the yeast fitness is 0.705.

Regarding GUUCCGUUGGCGUUAAGGUAACGCGUCUCCCUGCUAAGGAGAAGCCUGCGGGUUCGAGUCCCGUACGGUACG, the yeast fitness is not above 0.5.

For the variant GUUCCGUUGGCGUAAUGGUAACGCGUCUGCCUCCUAAAGAGAUGACUGCGGGUUCGAGUCCCGUACGGAACG, the yeast fitness came to 0.689.
